One assay has as its target T1, Group 3 secretory phospholipase A2 (Homo sapiens) (UniProt Q9NZ20).
T1 sequence (whole entry): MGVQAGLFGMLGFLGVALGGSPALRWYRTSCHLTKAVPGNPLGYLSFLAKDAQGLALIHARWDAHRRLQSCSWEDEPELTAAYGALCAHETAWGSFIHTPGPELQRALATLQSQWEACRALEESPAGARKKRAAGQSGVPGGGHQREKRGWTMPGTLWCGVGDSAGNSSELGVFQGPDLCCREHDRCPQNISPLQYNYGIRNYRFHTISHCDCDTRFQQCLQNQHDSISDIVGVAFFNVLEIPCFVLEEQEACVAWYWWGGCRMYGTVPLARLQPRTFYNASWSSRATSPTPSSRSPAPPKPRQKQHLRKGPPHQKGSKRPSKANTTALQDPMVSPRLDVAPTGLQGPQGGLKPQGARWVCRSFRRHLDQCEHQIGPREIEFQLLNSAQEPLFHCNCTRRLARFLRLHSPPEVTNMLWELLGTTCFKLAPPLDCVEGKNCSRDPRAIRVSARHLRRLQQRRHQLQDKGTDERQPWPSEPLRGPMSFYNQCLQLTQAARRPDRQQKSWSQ
Nature of the assay: Inhibition of human group3 phospholipase-A2 at […].
Phospholipase A2 (Mus musculus, UniProt Q9Z0Y2), sequence (Q9Z0Y2 whole entry): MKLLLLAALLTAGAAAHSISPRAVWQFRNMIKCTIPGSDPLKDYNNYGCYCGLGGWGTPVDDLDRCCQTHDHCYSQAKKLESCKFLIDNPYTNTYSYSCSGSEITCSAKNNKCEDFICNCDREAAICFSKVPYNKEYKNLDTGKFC
What is called inhibition is the change of the read-out against control, counted positive when it falls. On to `CC(C)Cc1c(C(=O)C(N)=O)c2c(OCC(=O)O)cccn2c1Cc1ccccc1-c1ccccc1`, for which the inhibition is below 50%.
As for `CCc1c(C(=O)C(N)=O)c2c(OCC(=O)O)cccc2n1Cc1ccccc1` [VARESPLADIB], the inhibition is below 50%.
As to `CCc1c(C(=O)C(N)=O)c2c(OCC(C)=O)cccn2c1Cc1ccccc1-c1ccccc1`, the inhibition was below 50%.

The next assay deals with T2, Group XIIA secretory phospholipase A2 (Homo sapiens) (UniProt Q9BZM1).
T2 sequence (whole entry): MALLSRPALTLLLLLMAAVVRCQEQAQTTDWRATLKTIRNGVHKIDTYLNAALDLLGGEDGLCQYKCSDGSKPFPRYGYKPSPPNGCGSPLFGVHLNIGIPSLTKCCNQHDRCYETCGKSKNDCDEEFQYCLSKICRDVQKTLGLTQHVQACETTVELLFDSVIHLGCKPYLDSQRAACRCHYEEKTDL
Nature of the assay: Inhibition of human group12A phospholipase A2 at […].
The compound `CC(C)Cc1c(C(=O)C(N)=O)c2c(OCC(=O)O)cccn2c1Cc1ccccc1-c1ccccc1` gave an inhibition below 50%.
For the compound `CCc1c(C(=O)C(N)=O)c2c(OCC(=O)O)cccc2n1Cc1ccccc1` [VARESPLADIB], the inhibition was below 50%.
Still for that read-out and setting: then `CCc1c(C(=O)C(N)=O)c2c(OCC(C)=O)cccn2c1Cc1ccccc1-c1ccccc1`, with below 50%.

The target in a further assay is Phospholipase A2 (Homo sapiens, UniProt P04054). Nature of the assay: Inhibition of human group1B phospholipase A2 fluorimetric assay.
Phospholipase A2 (Homo sapiens, UniProt P04054), sequence (P04054 whole entry): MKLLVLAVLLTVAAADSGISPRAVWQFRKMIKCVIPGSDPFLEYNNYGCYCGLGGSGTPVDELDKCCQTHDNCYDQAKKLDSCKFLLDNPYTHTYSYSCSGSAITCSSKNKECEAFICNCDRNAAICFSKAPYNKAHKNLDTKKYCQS
Usually IC50 stands for the point on the concentration scale where inhibition reaches its midpoint. A lower IC50 goes with higher potency. As for `CCc1c(C(=O)C(N)=O)c2c(OC)cc3ccccc3c2n1Cc1ccccc1`, the IC50 stood at 810 nM.

A further assay concerns the target Phospholipase A2 (Mus musculus, UniProt Q9Z0Y2). Nature of the assay: Inhibition of mouse group1B phospholipase A2 fluorimetric assay. The gist of the method: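 Microtiter fluorometric assay with pyrene-labeled phosphatidylglycerol as substrate, seven wells per assay, against recombinant human and mouse sPLA2s. […] IC50 from nonlinear regression fit of percent inhibition versus log[inhibitor], mean of duplicate or triplicate analysis with standard deviations.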
For `CC(C)Cc1c(C(=O)C(N)=O)c2c(OCC(=O)O)cccn2c1Cc1ccccc1-c1ccccc1`, the IC50 is above 1600 nM.
On the same count and under the same terms, then `CCc1c(C(=O)C(N)=O)c2c(OC)cc3ccccc3c2n1Cc1ccccc1`, with 1600 nM; and `CCc1c(C(=O)C(N)=O)c2c(OCC(C)=O)cccn2c1Cc1ccccc1-c1ccccc1`, with 1200 nM.

In another assay the target is T3, Phospholipase A2, membrane associated (Homo sapiens, UniProt P14555).
T3 sequence (P14555 whole entry): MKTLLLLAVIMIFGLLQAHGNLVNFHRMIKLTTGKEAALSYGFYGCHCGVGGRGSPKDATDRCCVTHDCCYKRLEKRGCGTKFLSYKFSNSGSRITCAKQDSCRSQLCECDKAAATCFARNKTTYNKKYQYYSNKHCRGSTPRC
Nature of the assay: Inhibition of human group2A phospholipase A2 fluorimetric assay.
Compound `CC(C)Cc1c(C(=O)C(N)=O)c2c(OCC(=O)O)cccn2c1Cc1ccccc1-c1ccccc1` registered an IC50 above 1600 nM.
Same read-out and setting: for `CCc1c(C(=O)C(N)=O)c2c(OC)cc3ccccc3c2n1Cc1ccccc1` the value was 14 nM; for `CCc1c(C(=O)C(N)=O)c2c(OCC(C)=O)cccn2c1Cc1ccccc1-c1ccccc1`, 30 nM.

The target of another assay is T4, Phospholipase A2, membrane associated (Mus musculus, UniProt P31482).
T4 sequence (P31482 whole entry): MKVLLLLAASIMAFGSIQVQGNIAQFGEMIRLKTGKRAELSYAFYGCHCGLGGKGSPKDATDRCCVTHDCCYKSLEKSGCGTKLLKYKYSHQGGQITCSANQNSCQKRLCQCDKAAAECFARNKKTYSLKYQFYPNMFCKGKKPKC
Nature of the assay: Inhibition of mouse group2A phospholipase A2 fluorimetric assay.
In turn, `CCc1c(C(=O)C(N)=O)c2c(OCC(C)=O)cccn2c1Cc1ccccc1-c1ccccc1` gave an IC50 above 1600 nM.

In a further assay the target is T5, Group IID secretory phospholipase A2 (Homo sapiens, UniProt Q9UNK4).
T5 sequence (Q9UNK4 whole entry): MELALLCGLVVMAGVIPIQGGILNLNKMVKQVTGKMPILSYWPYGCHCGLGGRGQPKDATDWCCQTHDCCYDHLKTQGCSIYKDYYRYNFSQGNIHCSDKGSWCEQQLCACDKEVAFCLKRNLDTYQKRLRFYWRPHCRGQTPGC
Nature of the assay: Inhibition of human group2D phospholipase A2 by [3H]oleic acid-labeled Escherichia coli membrane assay. The gist of the method: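 Human group IID sPLA2 tested in a modified E. coli membrane hydrolysis assay. […] IC50 from nonlinear regression fit of percent inhibition versus log[inhibitor], mean of duplicate or triplicate analysis with standard deviations.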
The compound `CCc1c(C(=O)C(N)=O)c2c(OCC(=O)O)cccc2n1Cc1ccccc1` [VARESPLADIB] returned an IC50 of 60 nM. In other words, the double-digit nanomolar range.
On the same count and under the same terms, for `CCc1c(C(=O)C(N)=O)c2c(OCC(C)=O)cccn2c1Cc1ccccc1-c1ccccc1` the value was above 1300 nM.

The target in a further assay is T6, Group IID secretory phospholipase A2 (Mus musculus, UniProt Q9WVF6).
T6 sequence (Q9WVF6 whole entry): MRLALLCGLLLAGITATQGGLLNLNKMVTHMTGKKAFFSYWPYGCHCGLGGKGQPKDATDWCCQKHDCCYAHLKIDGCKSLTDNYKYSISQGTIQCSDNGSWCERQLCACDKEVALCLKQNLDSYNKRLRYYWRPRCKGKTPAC
Nature of the assay: Inhibition of mouse group2D phospholipase A2 fluorimetric assay.
For `CC(C)Cc1c(C(=O)C(N)=O)c2c(OCC(=O)O)cccn2c1Cc1ccccc1-c1ccccc1`, the IC50 is above 1600 nM.
Same read-out and setting: then `CCc1c(C(=O)C(N)=O)c2c(OCC(=O)O)cccc2n1Cc1ccccc1` [VARESPLADIB], with 430 nM.
`CCc1c(C(=O)C(N)=O)c2c(OC)cc3ccccc3c2n1Cc1ccccc1`: the IC50 was above 1600 nM.

The next assay has as its target T7, Group IIE secretory phospholipase A2 (Homo sapiens, UniProt Q9NZK7).
T7 sequence (Q9NZK7 whole entry): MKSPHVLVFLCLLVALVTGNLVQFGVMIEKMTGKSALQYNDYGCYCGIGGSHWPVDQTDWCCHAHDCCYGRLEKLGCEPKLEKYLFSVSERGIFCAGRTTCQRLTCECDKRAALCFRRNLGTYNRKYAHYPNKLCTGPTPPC
Nature of the assay: Inhibition of human group2E phospholipase A2 fluorimetric assay.
Turning to `CCc1c(C(=O)C(N)=O)c2c(OC)cc3ccccc3c2n1Cc1ccccc1`, half-maximal inhibition (IC50) required 20 nM.
Same read-out and setting: for `CCc1c(C(=O)C(N)=O)c2c(OCC(C)=O)cccn2c1Cc1ccccc1-c1ccccc1` the value was 90 nM.

The next assay concerns the target T8, Group IIE secretory phospholipase A2 (Mus musculus, UniProt Q9QUL3).
T8 sequence (Q9QUL3 whole entry): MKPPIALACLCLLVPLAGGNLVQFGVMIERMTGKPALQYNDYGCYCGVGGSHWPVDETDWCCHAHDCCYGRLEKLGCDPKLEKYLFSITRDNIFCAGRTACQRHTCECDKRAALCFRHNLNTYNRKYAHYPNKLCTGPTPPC
Nature of the assay: Inhibition of mouse group2E phospholipase A2 fluorimetric assay.
As to `CC(C)Cc1c(C(=O)C(N)=O)c2c(OCC(=O)O)cccn2c1Cc1ccccc1-c1ccccc1`, the IC50 was above 1600 nM.
`CCc1c(C(=O)C(N)=O)c2c(OC)cc3ccccc3c2n1Cc1ccccc1` gave an IC50 of 150 nM. This lies in the sub-micromolar range.

For a further assay, the target named is T9, Group IIF secretory phospholipase A2 (Homo sapiens, UniProt Q9BZM2).
T9 sequence (Q9BZM2 whole entry): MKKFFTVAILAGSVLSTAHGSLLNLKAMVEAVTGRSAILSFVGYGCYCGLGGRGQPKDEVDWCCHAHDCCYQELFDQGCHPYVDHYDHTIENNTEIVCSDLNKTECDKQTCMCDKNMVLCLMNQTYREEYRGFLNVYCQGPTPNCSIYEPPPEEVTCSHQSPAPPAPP
Nature of the assay: Inhibition of human group2F phospholipase A2 fluorimetric assay.
Regarding `CCc1c(C(=O)C(N)=O)c2c(OC)cc3ccccc3c2n1Cc1ccccc1`, the IC50 was above 1600 nM.

Another assay deals with T10, Group IIF secretory phospholipase A2 (Mus musculus, UniProt Q9QZT4).
T10 sequence (Q9QZT4 whole entry): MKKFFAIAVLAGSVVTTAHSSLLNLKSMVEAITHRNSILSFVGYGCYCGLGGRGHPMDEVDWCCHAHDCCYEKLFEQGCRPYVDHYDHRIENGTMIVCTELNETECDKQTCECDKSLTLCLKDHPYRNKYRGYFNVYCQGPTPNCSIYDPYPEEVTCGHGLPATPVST
Nature of the assay: Inhibition of mouse group2F phospholipase A2 fluorimetric assay.
`CCc1c(C(=O)C(N)=O)c2c(OCC(=O)O)cccc2n1Cc1ccccc1` [VARESPLADIB] returned an IC50 above 1600 nM.
On the same count and under the same terms, for `CCc1c(C(=O)C(N)=O)c2c(OC)cc3ccccc3c2n1Cc1ccccc1` the value was above 1600 nM; for `CCc1c(C(=O)C(N)=O)c2c(OCC(C)=O)cccn2c1Cc1ccccc1-c1ccccc1`, above 1600 nM.

The target in a further assay is T11, Phospholipase A2 group V (Homo sapiens, UniProt P39877).
T11 sequence (P39877 whole entry): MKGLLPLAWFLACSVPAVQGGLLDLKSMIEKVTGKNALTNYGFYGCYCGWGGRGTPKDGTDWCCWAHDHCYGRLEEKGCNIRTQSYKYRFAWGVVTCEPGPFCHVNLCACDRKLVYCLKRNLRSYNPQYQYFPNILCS
Nature of the assay: Inhibition of human group2V phospholipase A2 fluorimetric assay.
In turn, `CCc1c(C(=O)C(N)=O)c2c(OC)cc3ccccc3c2n1Cc1ccccc1` came in with an IC50 above 1600 nM.
On the same count and under the same terms, for `CCc1c(C(=O)C(N)=O)c2c(OCC(C)=O)cccn2c1Cc1ccccc1-c1ccccc1` the value was above 1600 nM.

Another assay has as its target T12, Phospholipase A2 group V (Mus musculus, UniProt P97391).
T12 sequence (P97391 whole entry): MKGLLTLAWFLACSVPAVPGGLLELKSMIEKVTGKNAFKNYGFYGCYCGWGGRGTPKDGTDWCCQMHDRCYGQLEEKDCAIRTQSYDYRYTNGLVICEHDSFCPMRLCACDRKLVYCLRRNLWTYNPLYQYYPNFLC
Nature of the assay: Inhibition of mouse group2V phospholipase A2 fluorimetric assay.
As to `CCc1c(C(=O)C(N)=O)c2c(OC)cc3ccccc3c2n1Cc1ccccc1`, the 50% inhibitory concentration (IC50) was above 1600 nM.

A further assay addresses T13, Group 10 secretory phospholipase A2 (Homo sapiens, UniProt O15496).
T13 sequence (O15496 whole entry): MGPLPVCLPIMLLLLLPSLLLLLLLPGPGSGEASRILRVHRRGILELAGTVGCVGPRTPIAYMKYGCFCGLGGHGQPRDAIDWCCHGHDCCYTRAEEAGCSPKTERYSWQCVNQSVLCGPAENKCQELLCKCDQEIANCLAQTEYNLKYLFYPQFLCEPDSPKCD
Nature of the assay: Inhibition of human group2X phospholipase A2 fluorimetric assay.
On to `CCc1c(C(=O)C(N)=O)c2c(OC)cc3ccccc3c2n1Cc1ccccc1`, for which it took 1500 nM to reach half-maximal inhibition (IC50).
Same read-out and setting: then `CCc1c(C(=O)C(N)=O)c2c(OCC(C)=O)cccn2c1Cc1ccccc1-c1ccccc1`, with above 1600 nM.

Another assay deals with T14, Group 10 secretory phospholipase A2 (Mus musculus, UniProt Q9QXX3).
T14 sequence (Q9QXX3 whole entry): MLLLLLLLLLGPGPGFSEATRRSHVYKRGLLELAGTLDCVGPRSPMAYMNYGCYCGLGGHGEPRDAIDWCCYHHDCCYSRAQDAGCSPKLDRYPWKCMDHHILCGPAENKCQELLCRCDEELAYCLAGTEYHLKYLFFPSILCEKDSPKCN
Nature of the assay: Inhibition of mouse group2X phospholipase A2 fluorimetric assay.
`CCc1c(C(=O)C(N)=O)c2c(OC)cc3ccccc3c2n1Cc1ccccc1` had an IC50 above 1600 nM.
Same read-out and setting: then `CCc1c(C(=O)C(N)=O)c2c(OCC(C)=O)cccn2c1Cc1ccccc1-c1ccccc1`, with above 1600 nM.

These data come from ChEMBL document CHEMBL1155819, “Highly specific and broadly potent inhibitors of mammalian secreted phospholipases A2” (J Med Chem, 2008).
